ChEMBL document CHEMBL2417369, “Synthesis and evaluation of heteroaryl substituted diazaspirocycles as scaffolds to probe the ATP-binding site of protein kinases” (Bioorg Med Chem, 2013)

Tests used:
[1] = target: Tyrosine-protein kinase ABL1 (Homo sapiens, UniProt P00519); test: Inhibition of ABL (unknown origin) at 30 uM by microfluidic mobility shift assay relative to control
Outline: (§1)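 Single-point screen in a 24-enzyme kinase panel using a microfluidic assay. Each compound was tested at […] with ATP at roughly the Km for each enzyme. The pan-AGC inhibitor H-89 served as an internal control on every plate.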

[2] = target: Mitogen-activated protein kinase 14 (Homo sapiens) (UniProt Q16539); test: Inhibition of p38alpha (unknown origin) at 30 uM by microfluidic mobility shift assay relative to control; outline: as §1
Sequence of Mitogen-activated protein kinase 14 (Homo sapiens) (Q16539 whole entry): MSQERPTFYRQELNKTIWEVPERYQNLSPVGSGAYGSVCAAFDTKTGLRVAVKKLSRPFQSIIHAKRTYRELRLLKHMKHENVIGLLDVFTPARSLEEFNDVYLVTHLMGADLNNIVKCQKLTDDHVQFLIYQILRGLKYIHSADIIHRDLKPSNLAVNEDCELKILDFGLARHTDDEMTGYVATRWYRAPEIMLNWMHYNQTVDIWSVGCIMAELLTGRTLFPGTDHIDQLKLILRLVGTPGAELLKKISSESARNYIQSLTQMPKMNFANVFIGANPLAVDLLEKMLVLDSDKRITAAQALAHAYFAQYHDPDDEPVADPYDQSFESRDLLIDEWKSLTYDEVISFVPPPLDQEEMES

[3] = target: Protein kinase C (PKC) (Homo sapiens) (UniProt O94806+P41743+P17252+P05129+Q05655+P05771+Q05513+Q02156+P24723+Q15139+Q04759); test: Inhibition of PKC (unknown origin) at 30 uM by microfluidic mobility shift assay relative to control; outline: as §1
[4] = target: Glycogen synthase kinase-3 beta (Homo sapiens, UniProt P49841); test: Inhibition of GSK3beta (unknown origin) at 30 uM by microfluidic mobility shift assay relative to control; outline: as §1
Sequence of Glycogen synthase kinase-3 beta (P49841 whole entry, looked up): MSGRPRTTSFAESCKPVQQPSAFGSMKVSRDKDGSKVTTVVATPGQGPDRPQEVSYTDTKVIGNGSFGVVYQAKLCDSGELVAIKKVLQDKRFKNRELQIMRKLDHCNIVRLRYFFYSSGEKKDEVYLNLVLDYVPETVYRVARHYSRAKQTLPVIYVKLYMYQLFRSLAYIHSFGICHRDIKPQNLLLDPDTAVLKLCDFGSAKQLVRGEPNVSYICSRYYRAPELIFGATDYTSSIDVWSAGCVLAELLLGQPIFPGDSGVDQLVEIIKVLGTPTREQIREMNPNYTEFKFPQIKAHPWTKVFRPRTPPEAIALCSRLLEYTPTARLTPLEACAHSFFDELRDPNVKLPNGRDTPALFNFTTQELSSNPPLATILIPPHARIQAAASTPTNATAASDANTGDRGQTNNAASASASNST

[5] = target: MAP kinase-activated protein kinase 2 (Homo sapiens) (UniProt P49137); test: Inhibition of MK2 (unknown origin) at 30 uM by microfluidic mobility shift assay relative to control; outline: as §1
Sequence of MAP kinase-activated protein kinase 2 (Homo sapiens) (P49137 whole entry, looked up): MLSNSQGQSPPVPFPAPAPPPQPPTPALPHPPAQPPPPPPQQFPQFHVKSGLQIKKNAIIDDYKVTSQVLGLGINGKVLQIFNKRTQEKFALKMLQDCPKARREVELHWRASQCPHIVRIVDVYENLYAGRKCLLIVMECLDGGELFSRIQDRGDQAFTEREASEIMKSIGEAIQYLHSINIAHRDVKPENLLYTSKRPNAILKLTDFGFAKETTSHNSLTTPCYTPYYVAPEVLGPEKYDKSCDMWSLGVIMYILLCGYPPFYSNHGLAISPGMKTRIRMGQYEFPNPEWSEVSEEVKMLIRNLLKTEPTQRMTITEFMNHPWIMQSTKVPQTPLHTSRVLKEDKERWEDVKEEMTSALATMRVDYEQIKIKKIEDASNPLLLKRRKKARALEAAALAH

[6] = target: T1, Serine/threonine-protein kinase Chk1 (Homo sapiens) (UniProt O14757); test: Inhibition of CHK1 (unknown origin) at 30 uM by microfluidic mobility shift assay relative to control; outline: as §1
T1 sequence (whole entry): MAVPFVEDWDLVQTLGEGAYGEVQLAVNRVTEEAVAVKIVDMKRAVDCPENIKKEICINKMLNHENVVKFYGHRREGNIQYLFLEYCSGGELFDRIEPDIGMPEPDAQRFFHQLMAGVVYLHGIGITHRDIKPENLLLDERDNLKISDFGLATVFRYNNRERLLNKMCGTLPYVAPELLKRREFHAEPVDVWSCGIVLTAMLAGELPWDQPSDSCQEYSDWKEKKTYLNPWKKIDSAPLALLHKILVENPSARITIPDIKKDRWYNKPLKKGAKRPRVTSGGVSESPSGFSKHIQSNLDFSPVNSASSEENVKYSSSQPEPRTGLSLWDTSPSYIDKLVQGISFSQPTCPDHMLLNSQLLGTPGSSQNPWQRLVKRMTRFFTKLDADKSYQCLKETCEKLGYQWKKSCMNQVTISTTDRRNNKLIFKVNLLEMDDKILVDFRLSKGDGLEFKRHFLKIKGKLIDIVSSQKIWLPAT

[7] = target: T2, Serine/threonine-protein kinase D2 (Homo sapiens) (UniProt Q9BZL6); test: Inhibition of PKD2 (unknown origin) at 30 uM by microfluidic mobility shift assay relative to control; outline: as §1
T2 sequence (whole entry): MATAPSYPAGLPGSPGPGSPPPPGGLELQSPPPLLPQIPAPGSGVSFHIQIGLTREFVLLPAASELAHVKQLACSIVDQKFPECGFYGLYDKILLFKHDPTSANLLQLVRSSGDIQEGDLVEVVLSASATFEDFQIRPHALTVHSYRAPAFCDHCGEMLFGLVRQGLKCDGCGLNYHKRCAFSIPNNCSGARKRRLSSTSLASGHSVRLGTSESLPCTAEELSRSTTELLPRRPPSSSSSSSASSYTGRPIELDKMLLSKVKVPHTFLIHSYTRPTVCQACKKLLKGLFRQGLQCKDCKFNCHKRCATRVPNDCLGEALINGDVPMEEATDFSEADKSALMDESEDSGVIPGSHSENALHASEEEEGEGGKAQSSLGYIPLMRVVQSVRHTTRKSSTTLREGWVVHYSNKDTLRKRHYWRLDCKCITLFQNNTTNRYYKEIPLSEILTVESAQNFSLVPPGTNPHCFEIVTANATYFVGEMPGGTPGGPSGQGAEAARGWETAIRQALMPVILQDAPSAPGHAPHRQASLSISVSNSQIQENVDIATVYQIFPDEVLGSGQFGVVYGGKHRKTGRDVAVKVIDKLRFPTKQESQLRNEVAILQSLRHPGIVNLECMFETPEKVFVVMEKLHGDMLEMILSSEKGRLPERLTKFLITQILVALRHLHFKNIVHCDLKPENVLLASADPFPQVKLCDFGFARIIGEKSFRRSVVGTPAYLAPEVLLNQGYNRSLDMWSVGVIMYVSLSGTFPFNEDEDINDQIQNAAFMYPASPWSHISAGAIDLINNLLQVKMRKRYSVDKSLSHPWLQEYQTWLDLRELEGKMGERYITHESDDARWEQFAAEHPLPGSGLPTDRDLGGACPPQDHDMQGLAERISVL

[8] = target: Tyrosine-protein kinase Fyn (Homo sapiens, UniProt P06241); test: Inhibition of FYN (unknown origin) at 30 uM by microfluidic mobility shift assay relative to control; outline: as §1
[9] = target: Tyrosine-protein kinase Lyn (Homo sapiens, UniProt P07948); test: Inhibition of LYN (unknown origin) at 30 uM by microfluidic mobility shift assay relative to control; outline: as §1
[10] = target: Ribosomal protein S6 kinase alpha-1 (Homo sapiens, UniProt Q15418); test: Inhibition of RSK1 (unknown origin) at 30 uM by microfluidic mobility shift assay relative to control; outline: as §1
Homo sapiens = organism: Homo sapiens; test: Inhibition of PKA (unknown origin) at 30 uM by microfluidic mobility shift assay relative to control; outline: as §1
[11] = target: Mitogen-activated protein kinase 1 (Homo sapiens, UniProt P28482); test: Inhibition of ERK2 (unknown origin) at 30 uM by microfluidic mobility shift assay relative to control; outline: as §1
Sequence of Mitogen-activated protein kinase 1 (P28482 whole entry): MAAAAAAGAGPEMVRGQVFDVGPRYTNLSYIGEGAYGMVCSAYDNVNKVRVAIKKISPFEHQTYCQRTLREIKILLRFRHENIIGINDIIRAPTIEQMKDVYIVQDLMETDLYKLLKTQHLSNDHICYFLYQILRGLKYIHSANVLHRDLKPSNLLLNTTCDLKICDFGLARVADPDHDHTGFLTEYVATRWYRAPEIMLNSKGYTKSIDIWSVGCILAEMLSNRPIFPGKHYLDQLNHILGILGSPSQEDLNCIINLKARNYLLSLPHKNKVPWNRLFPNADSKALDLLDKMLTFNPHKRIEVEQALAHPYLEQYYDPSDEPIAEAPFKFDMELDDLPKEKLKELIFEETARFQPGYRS

[12] = target: Ribosomal protein S6 kinase alpha-5 (Homo sapiens, UniProt O75582); test: Inhibition of MSK1 (unknown origin) at 30 uM by microfluidic mobility shift assay relative to control; outline: as §1
Sequence of Ribosomal protein S6 kinase alpha-5 (O75582 whole entry, looked up): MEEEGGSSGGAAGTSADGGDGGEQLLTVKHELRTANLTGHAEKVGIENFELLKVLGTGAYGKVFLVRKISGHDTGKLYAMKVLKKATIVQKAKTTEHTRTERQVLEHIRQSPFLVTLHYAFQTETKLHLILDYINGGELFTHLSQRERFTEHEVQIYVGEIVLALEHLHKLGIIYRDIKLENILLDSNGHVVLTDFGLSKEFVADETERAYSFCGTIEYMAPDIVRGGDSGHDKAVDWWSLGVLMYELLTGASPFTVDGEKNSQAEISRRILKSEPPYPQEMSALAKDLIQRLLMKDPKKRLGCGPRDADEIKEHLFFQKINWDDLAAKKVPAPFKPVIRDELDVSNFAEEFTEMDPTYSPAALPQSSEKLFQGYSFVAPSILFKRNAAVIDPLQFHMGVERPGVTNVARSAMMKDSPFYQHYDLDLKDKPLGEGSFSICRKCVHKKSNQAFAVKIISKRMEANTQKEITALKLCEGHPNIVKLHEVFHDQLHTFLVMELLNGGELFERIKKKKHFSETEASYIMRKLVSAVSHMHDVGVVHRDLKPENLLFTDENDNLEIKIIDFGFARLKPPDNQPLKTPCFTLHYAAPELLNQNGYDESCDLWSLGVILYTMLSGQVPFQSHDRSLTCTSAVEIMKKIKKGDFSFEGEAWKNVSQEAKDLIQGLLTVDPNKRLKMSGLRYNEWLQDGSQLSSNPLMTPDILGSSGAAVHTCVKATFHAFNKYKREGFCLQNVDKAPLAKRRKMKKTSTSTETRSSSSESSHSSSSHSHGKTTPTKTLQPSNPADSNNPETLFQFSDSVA

[13] = target: Tyrosine-protein kinase Lck (Homo sapiens, UniProt P06239); test: Inhibition of LCK (unknown origin) at 30 uM by microfluidic mobility shift assay relative to control; outline: as §1
[14] = target: Proto-oncogene tyrosine-protein kinase Src (Homo sapiens, UniProt P12931); test: Inhibition of SRC (unknown origin) at 30 uM by microfluidic mobility shift assay relative to control; outline: as §1
[15] = target: Serine/threonine-protein kinase Chk2 (Homo sapiens, UniProt O96017); test: Inhibition of CHK2 (unknown origin) at 30 uM by microfluidic mobility shift assay relative to control; outline: as §1
Sequence of Serine/threonine-protein kinase Chk2 (O96017 whole entry): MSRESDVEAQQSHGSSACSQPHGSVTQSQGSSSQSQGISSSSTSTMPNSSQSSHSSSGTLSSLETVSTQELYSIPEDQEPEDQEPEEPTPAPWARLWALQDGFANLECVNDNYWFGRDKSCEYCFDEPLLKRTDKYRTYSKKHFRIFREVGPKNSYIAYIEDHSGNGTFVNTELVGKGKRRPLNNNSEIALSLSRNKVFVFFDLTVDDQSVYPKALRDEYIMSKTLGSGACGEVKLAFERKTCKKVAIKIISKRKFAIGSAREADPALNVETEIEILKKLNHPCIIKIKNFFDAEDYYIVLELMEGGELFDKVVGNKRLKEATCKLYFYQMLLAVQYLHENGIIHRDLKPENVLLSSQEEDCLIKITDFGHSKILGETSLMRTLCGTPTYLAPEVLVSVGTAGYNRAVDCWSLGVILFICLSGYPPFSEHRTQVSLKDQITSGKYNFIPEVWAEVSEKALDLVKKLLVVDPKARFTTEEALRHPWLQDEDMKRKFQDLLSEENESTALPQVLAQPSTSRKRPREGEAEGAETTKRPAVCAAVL

[16] = target: Insulin receptor (Homo sapiens) (UniProt P06213); test: Inhibition of INSR (unknown origin) at 30 uM by microfluidic mobility shift assay relative to control; outline: as §1
[17] = target: RAC-beta serine/threonine-protein kinase (Homo sapiens, UniProt P31751); test: Inhibition of AKT2 (unknown origin) at 30 uM by microfluidic mobility shift assay relative to control; outline: as §1
[18] = target: RAC-alpha serine/threonine-protein kinase (Homo sapiens, UniProt P31749); test: Inhibition of AKT1 (unknown origin) at 30 uM by microfluidic mobility shift assay relative to control; outline: as §1
Sequence of RAC-alpha serine/threonine-protein kinase (P31749 whole entry): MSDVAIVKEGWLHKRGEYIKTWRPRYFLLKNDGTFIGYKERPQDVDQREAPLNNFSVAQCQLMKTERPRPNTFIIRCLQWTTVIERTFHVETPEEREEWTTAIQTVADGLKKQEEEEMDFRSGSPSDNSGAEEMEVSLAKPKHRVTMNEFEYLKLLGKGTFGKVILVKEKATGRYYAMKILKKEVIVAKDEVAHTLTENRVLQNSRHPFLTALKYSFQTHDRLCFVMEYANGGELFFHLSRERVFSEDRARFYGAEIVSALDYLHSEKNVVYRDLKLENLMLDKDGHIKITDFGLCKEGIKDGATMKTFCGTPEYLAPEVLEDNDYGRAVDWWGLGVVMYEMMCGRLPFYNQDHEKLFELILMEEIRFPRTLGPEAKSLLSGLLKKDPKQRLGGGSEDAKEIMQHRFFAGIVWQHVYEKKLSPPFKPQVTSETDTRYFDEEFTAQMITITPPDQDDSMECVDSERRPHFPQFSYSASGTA

[19] = target: Mitogen-activated protein kinase 3 (Homo sapiens, UniProt P27361); test: Inhibition of ERK1 (unknown origin) at 30 uM by microfluidic mobility shift assay relative to control; outline: as §1
Sequence of Mitogen-activated protein kinase 3 (P27361 whole entry): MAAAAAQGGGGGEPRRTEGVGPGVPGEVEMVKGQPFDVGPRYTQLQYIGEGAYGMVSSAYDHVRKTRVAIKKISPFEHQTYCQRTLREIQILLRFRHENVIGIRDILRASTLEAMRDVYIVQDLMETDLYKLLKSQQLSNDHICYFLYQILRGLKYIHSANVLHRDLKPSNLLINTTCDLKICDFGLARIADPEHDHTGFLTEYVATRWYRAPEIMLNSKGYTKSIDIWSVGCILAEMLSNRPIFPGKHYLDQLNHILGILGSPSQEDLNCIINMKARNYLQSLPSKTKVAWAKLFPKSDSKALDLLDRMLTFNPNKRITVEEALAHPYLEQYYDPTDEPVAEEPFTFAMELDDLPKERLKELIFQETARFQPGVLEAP

Sequence of Tyrosine-protein kinase ABL1 (P00519 whole entry): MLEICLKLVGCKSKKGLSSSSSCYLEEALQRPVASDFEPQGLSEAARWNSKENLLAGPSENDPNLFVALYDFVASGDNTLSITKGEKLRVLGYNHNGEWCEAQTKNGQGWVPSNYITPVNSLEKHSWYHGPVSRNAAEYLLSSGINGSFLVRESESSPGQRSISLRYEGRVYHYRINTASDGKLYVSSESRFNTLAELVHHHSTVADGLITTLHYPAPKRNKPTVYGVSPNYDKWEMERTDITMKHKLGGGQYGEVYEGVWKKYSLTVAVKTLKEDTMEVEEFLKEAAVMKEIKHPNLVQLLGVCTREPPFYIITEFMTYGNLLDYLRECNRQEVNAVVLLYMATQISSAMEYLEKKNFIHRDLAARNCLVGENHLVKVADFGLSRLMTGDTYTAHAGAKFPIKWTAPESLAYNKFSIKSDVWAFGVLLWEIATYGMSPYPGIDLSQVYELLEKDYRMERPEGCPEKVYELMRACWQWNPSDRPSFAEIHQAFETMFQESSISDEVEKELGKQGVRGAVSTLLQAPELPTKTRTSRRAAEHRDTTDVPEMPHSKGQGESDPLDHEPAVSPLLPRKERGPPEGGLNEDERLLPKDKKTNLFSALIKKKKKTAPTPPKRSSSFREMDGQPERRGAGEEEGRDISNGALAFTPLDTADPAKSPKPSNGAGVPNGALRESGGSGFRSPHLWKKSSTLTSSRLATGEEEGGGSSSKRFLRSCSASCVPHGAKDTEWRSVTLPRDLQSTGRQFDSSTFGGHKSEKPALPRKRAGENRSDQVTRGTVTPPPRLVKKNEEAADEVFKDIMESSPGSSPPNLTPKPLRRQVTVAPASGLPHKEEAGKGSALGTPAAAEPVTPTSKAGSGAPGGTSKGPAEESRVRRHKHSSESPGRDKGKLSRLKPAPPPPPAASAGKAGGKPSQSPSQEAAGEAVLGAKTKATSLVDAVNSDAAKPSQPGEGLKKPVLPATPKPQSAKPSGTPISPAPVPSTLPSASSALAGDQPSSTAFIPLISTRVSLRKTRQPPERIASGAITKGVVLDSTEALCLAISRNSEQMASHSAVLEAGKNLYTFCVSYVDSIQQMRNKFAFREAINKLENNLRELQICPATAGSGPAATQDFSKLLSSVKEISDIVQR

inhibition [1] [%]	inhibition [2] [%]	inhibition [3] [%]	inhibition [4] [%]	inhibition [5] [%]	inhibition [6] [%]	inhibition [7] [%]	inhibition [8] [%]	inhibition [9] [%]	inhibition [10] [%]	inhibition (Homo sapiens) [%]	inhibition [11] [%]	inhibition [12] [%]	inhibition [13] [%]	inhibition [14] [%]	inhibition [15] [%]	inhibition [16] [%]	inhibition [17] [%]	inhibition [18] [%]	inhibition [19] [%]	SMILES
28	9	18	9	11	65	27	0	17	27	85	20	62	16	15	29	16	25	66	18	O=C(C1CCC2(CCN(c3ncnc4[nH]cnc34)CC2)NC1)N1CCOCC1 (racemic)
36	0	0	56	20	22	40	97	35	64	77	28	49	52	49	47	12	10	26	31	c1nc(N2CCC3(CCCCO3)CC2)c2nc[nH]c2n1
31	6	1	14	15	67	30	20	35	48	95	41	75	44	33	58	18	36	80	31	c1ccc(CC2CCC3(CCN(c4ncnc5[nH]cnc45)CC3)NC2)cc1 (racemic)
16	10	0	21	3	84	84	28	53	90	101	74	100	60	64	98	0	98	101	66	c1ccc(CC2CCNC3(CCN(c4ncnc5[nH]cnc45)CC3)C2)cc1 (racemic)
17	14	6	7	10	54	30	0	14	28	86	25	93	19	16	27	17	27	69	20	CN(C)C(=O)C1CCC2(CCN(c3ncnc4[nH]cnc34)CC2)NC1 (racemic)

SMILES	inhibition [1] [%]	inhibition [2] [%]	inhibition [3] [%]	inhibition [4] [%]	inhibition [5] [%]	inhibition [6] [%]	inhibition [7] [%]	inhibition [8] [%]	inhibition [9] [%]	inhibition [10] [%]	inhibition (Homo sapiens) [%]	inhibition [11] [%]	inhibition [12] [%]	inhibition [13] [%]	inhibition [14] [%]	inhibition [15] [%]	inhibition [16] [%]	inhibition [17] [%]	inhibition [18] [%]	inhibition [19] [%]
O=S(=O)(c1cccc2cnccc12)N1CCC2(CCCNC2)CC1	0	9	9	5	8	8	15	11	5	29	77	13	36	9	35	65	6	14	0	0
O=S(=O)(c1cccc2cnccc12)N1CCC2(CCCN2)CC1	9	0	22	20	27	10	81	5	11	82	92	7	85	6	10	50	0	11	28	6
O=S(=O)(c1cccc2cnccc12)N1CCC2(CCCCN2)CC1	12	7	0	28	14	0	24	9	18	66	89	9	76	15	12	26	3	10	27	0
OC1CCNC2(CCN(c3ncnc4[nH]cnc34)CC2)C1 (racemic)	23	4	0	19	8	80	23	28	39	40	98	32	93	14	22	44	0	59	94	28
